Laboratory results from ChEMBL document CHEMBL2151035, “Diarylcyclopentendione metabolite obtained from a Preussia typharum isolate procured using an unconventional cultivation approach” (J Nat Prod, 2012).
The source made the active and inactive calls. The calls are words filed in the database; no cut-off is given here.

Key:
[1] = tested on: Radical scavenging activity; assay: Antioxidant activity assessed as DPPH free radical scavenging activity up to 30 uM after 30 mins; type: functional
Method in brief: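 Samples from 10 mM DMSO stocks were diluted in 2-propanol and mixed with DPPH in 2-propanol (40 uM solution as added). Controls were ascorbic acid (positive) and 2-propanol vehicle (negative). Plates were shaken and left for 30 min, then absorbance was read at 520 nm. Percent inhibition was calculated against control wells, in triplicate. IC50 is the concentration scavenging 50% of DPPH radicals.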

Staphylococcus aureus = assay: Antibacterial activity against methicillin-resistant Staphylococcus aureus up to 30 uM after 24 hrs; type: functional, organism-based
Klebsiella pneumoniae = assay: Antibacterial activity against Klebsiella pneumoniae up to 30 uM after 24 hrs; type: functional, organism-based
Aspergillus fumigatus = assay: Antifungal activity against Aspergillus fumigatus up to 30 uM after 48 hrs; type: functional, organism-based
[2] = tested on: Radical scavenging activity; assay: Antioxidant activity assessed as DPPH free radical scavenging activity after 30 mins; type: functional
Method in brief: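 Test samples taken up as 10 mM DMSO stocks, dissolved in 2-propanol. 50 μL of sample, or 2-propanol vehicle as negative control, mixed with 150 μL DPPH in 2-propanol (40 uM). Shaken, stood 30 min, absorbance read at 520 nm. Percent inhibition computed against control wells. Triplicates. IC50 taken as the concentration scavenging 50% of DPPH radicals. Ascorbic acid as positive control.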

SMILES | Activity [1] | Activity (Staphylococcus aureus) | Activity (Klebsiella pneumoniae) | Activity (Aspergillus fumigatus) | IC50 [2] [µM]
COc1cc(C2=CC(=O)[C@@](C)(c3ccc(O)c(OC)c3)C2=O)ccc1O | inactive | inactive | inactive | inactive | –
COc1cc(C)c(Oc2cc(C)cc(OC)c2O)c(O)c1 | – | inactive | inactive | inactive | 7.9
O=C1O[C@H]([C@@H](O)CO)C(O)=C1O [ASCORBIC ACID] | – | – | – | – | 5.6
COc1cc(C)c(Oc2cc(C)cc(O)c2)c(O)c1 | inactive | inactive | inactive | inactive | –
COc1cc(C)c(Oc2cc(C)cc(O)c2O)c(O)c1 | – | inactive | inactive | inactive | 11.6
